Reference: ChEMBL document CHEMBL1138567, “Regioselective synthesis and antimicrobial screening of novel ketocarbazolodispiropyrrolidine derivatives” (2009)

Each compound was assayed on Salmonella enterica subsp. enterica serovar Typhi str. CT18 (assay: Antimicrobial activity against Salmonella typhi at 75 ug/ml after 24 hrs by agar diffusion method). Conditions: read-out: IZ.
Assay type: functional
Outline: (§1)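 Agar well diffusion: about 9 ml nutrient agar in 9 cm Petri plates, seeded with the test organism. Wells cut with a cork borer and loaded with test compound at 25–100 per ml; tetracycline as control. Plates incubated 24 h at 37 °C. Read-out is the average diameter of the inhibition zone around each well, in mm.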
Compound `Cc1ccc([C@@H]2CN(C)[C@@]3(C(=O)c4cccc5cccc3c45)[C@]23CCc2c([nH]c4ccccc24)C3=O)cc1` has a zone of inhibition at 75 µg/mL of 21 mm.
`CN1C[C@@H](c2ccc(Cl)cc2)[C@@]2(CCc3c([nH]c4ccccc34)C2=O)[C@]12C(=O)Nc1ccccc12` gave a zone of inhibition at 75 µg/mL of 17 mm.
Work on `CN1C[C@@H](c2ccc([N+](=O)[O-])cc2)[C@@]2(CCc3c([nH]c4ccccc34)C2=O)[C@]12C(=O)c1cccc3cccc2c13` yielded a zone of inhibition at 75 µg/mL of 18 mm.

The compounds below were run on Staphylococcus aureus (assay: Antimicrobial activity against Staphylococcus aureus at 100 ug/ml after 24 hrs by agar diffusion method). Conditions: read-out: IZ.
Assay type: functional
Outline: (§2)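 Agar well diffusion: petri plates (9 cm) with about 9 ml nutrient agar, seeded with the test organism. Wells cut with a cork borer and loaded with test compound at 25, 50, 75 or 100 per ml; tetracycline as control. Incubated 37 °C for 24 h; average inhibition-zone diameter around wells measured (mm).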
`Cc1ccc([C@@H]2CN(C)[C@@]3(C(=O)c4cccc5cccc3c45)[C@]23CCc2c([nH]c4ccccc24)C3=O)cc1` gave a zone of inhibition at 100 µg/mL of 27 mm.
`CN1C[C@@H](c2ccc(Cl)cc2)[C@@]2(CCc3c([nH]c4ccccc34)C2=O)[C@]12C(=O)Nc1ccccc12` was tested, and the zone of inhibition at 100 µg/mL was 21 mm.
`CN1C[C@@H](c2ccc([N+](=O)[O-])cc2)[C@@]2(CCc3c([nH]c4ccccc34)C2=O)[C@]12C(=O)c1cccc3cccc2c13` was tested, and the zone of inhibition at 100 µg/mL was 31 mm.

These compounds were tested on Salmonella enterica subsp. enterica serovar Typhi str. CT18 (assay: Antimicrobial activity against Salmonella typhi at 25 ug/ml after 24 hrs by agar diffusion method). Conditions: read-out: IZ.
Assay type: functional
Outline: as §1
In the case of `Cc1ccc([C@@H]2CN(C)[C@@]3(C(=O)c4cccc5cccc3c45)[C@]23CCc2c([nH]c4ccccc24)C3=O)cc1`, the zone of inhibition at 25 µg/mL is reported as 12 mm.
`CN1C[C@@H](c2ccc(Cl)cc2)[C@@]2(CCc3c([nH]c4ccccc34)C2=O)[C@]12C(=O)Nc1ccccc12` showed a zone of inhibition at 25 µg/mL of 11 mm.
`CN1C[C@@H](c2ccc([N+](=O)[O-])cc2)[C@@]2(CCc3c([nH]c4ccccc34)C2=O)[C@]12C(=O)c1cccc3cccc2c13` showed a zone of inhibition at 25 µg/mL of 11 mm.

The compounds below were run on Proteus mirabilis (assay: Antimicrobial activity against Proteus mirabilis at 25 ug/ml after 24 hrs by agar diffusion method). Conditions: read-out: IZ.
Assay type: functional
Outline: as §2
`Cc1ccc([C@@H]2CN(C)[C@@]3(C(=O)c4cccc5cccc3c45)[C@]23CCc2c([nH]c4ccccc24)C3=O)cc1` gave a zone of inhibition at 25 µg/mL of 11 mm.
Compound `CN1C[C@@H](c2ccc(Cl)cc2)[C@@]2(CCc3c([nH]c4ccccc34)C2=O)[C@]12C(=O)Nc1ccccc12` has a zone of inhibition at 25 µg/mL of 13 mm.
For `CN1C[C@@H](c2ccc([N+](=O)[O-])cc2)[C@@]2(CCc3c([nH]c4ccccc34)C2=O)[C@]12C(=O)c1cccc3cccc2c13`, the zone of inhibition at 25 µg/mL was 9 mm.

What follows are compounds tested on Salmonella enterica subsp. enterica serovar Typhi str. CT18 (assay: Antimicrobial activity against Salmonella typhi at 50 ug/ml after 24 hrs by agar diffusion method). Conditions: read-out: IZ.
Assay type: functional
Outline: as §1
`Cc1ccc([C@@H]2CN(C)[C@@]3(C(=O)c4cccc5cccc3c45)[C@]23CCc2c([nH]c4ccccc24)C3=O)cc1` showed a zone of inhibition at 50 µg/mL of 15 mm.
`CN1C[C@@H](c2ccc(Cl)cc2)[C@@]2(CCc3c([nH]c4ccccc34)C2=O)[C@]12C(=O)Nc1ccccc12` gave a zone of inhibition at 50 µg/mL of 15 mm.
Compound `CN1C[C@@H](c2ccc([N+](=O)[O-])cc2)[C@@]2(CCc3c([nH]c4ccccc34)C2=O)[C@]12C(=O)c1cccc3cccc2c13` has a zone of inhibition at 50 µg/mL of 14 mm.

Each compound was assayed on Proteus vulgaris (assay: Antimicrobial activity against Proteus vulgaris at 100 ug/ml after 24 hrs by agar diffusion method). Conditions: read-out: IZ.
Assay type: functional
Outline: as §2
In the case of `Cc1ccc([C@@H]2CN(C)[C@@]3(C(=O)c4cccc5cccc3c45)[C@]23CCc2c([nH]c4ccccc24)C3=O)cc1`, the zone of inhibition at 100 µg/mL is reported as 20 mm.
`CN1C[C@@H](c2ccc(Cl)cc2)[C@@]2(CCc3c([nH]c4ccccc34)C2=O)[C@]12C(=O)Nc1ccccc12` showed a zone of inhibition at 100 µg/mL of 26 mm.
In the case of `CN1C[C@@H](c2ccc([N+](=O)[O-])cc2)[C@@]2(CCc3c([nH]c4ccccc34)C2=O)[C@]12C(=O)c1cccc3cccc2c13`, the zone of inhibition at 100 µg/mL is reported as > 40 mm.

These compounds were tested on Salmonella enterica subsp. enterica serovar Typhi str. CT18 (assay: Antimicrobial activity against Salmonella typhi at 100 ug/ml after 24 hrs by agar diffusion method). Conditions: read-out: IZ.
Assay type: functional
Outline: as §1
For `Cc1ccc([C@@H]2CN(C)[C@@]3(C(=O)c4cccc5cccc3c45)[C@]23CCc2c([nH]c4ccccc24)C3=O)cc1`, the zone of inhibition at 100 µg/mL was 29 mm.
`CN1C[C@@H](c2ccc(Cl)cc2)[C@@]2(CCc3c([nH]c4ccccc34)C2=O)[C@]12C(=O)Nc1ccccc12` gave a zone of inhibition at 100 µg/mL of 18 mm.
With `CN1C[C@@H](c2ccc([N+](=O)[O-])cc2)[C@@]2(CCc3c([nH]c4ccccc34)C2=O)[C@]12C(=O)c1cccc3cccc2c13` the zone of inhibition at 100 µg/mL was 25 mm.

These compounds were tested on Proteus mirabilis (assay: Antimicrobial activity against Proteus mirabilis at 100 ug/ml after 24 hrs by agar diffusion method). Conditions: read-out: IZ.
Assay type: functional
Outline: as §2
Work on `Cc1ccc([C@@H]2CN(C)[C@@]3(C(=O)c4cccc5cccc3c45)[C@]23CCc2c([nH]c4ccccc24)C3=O)cc1` yielded a zone of inhibition at 100 µg/mL of 21 mm.
`CN1C[C@@H](c2ccc(Cl)cc2)[C@@]2(CCc3c([nH]c4ccccc34)C2=O)[C@]12C(=O)Nc1ccccc12` was tested, and the zone of inhibition at 100 µg/mL was 22 mm.
Compound `CN1C[C@@H](c2ccc([N+](=O)[O-])cc2)[C@@]2(CCc3c([nH]c4ccccc34)C2=O)[C@]12C(=O)c1cccc3cccc2c13` has a zone of inhibition at 100 µg/mL of 21 mm.

Each compound was assayed on Staphylococcus aureus (assay: Antimicrobial activity against Staphylococcus aureus at 75 ug/ml after 24 hrs by agar diffusion method). Conditions: read-out: IZ.
Assay type: functional
Outline: as §2
For `Cc1ccc([C@@H]2CN(C)[C@@]3(C(=O)c4cccc5cccc3c45)[C@]23CCc2c([nH]c4ccccc24)C3=O)cc1`, the zone of inhibition at 75 µg/mL was 23 mm.
In the case of `CN1C[C@@H](c2ccc(Cl)cc2)[C@@]2(CCc3c([nH]c4ccccc34)C2=O)[C@]12C(=O)Nc1ccccc12`, the zone of inhibition at 75 µg/mL is reported as 18 mm.
With `CN1C[C@@H](c2ccc([N+](=O)[O-])cc2)[C@@]2(CCc3c([nH]c4ccccc34)C2=O)[C@]12C(=O)c1cccc3cccc2c13` the zone of inhibition at 75 µg/mL was 21 mm.

Each compound was assayed on Proteus vulgaris (assay: Antimicrobial activity against Proteus vulgaris at 50 ug/ml after 24 hrs by agar diffusion method). Conditions: read-out: IZ.
Assay type: functional
Outline: as §2
`Cc1ccc([C@@H]2CN(C)[C@@]3(C(=O)c4cccc5cccc3c45)[C@]23CCc2c([nH]c4ccccc24)C3=O)cc1` was tested, and the zone of inhibition at 50 µg/mL was 14 mm.
With `CN1C[C@@H](c2ccc(Cl)cc2)[C@@]2(CCc3c([nH]c4ccccc34)C2=O)[C@]12C(=O)Nc1ccccc12` the zone of inhibition at 50 µg/mL was 18 mm.
For `CN1C[C@@H](c2ccc([N+](=O)[O-])cc2)[C@@]2(CCc3c([nH]c4ccccc34)C2=O)[C@]12C(=O)c1cccc3cccc2c13`, the zone of inhibition at 50 µg/mL was 22 mm.

The compounds below were run on Proteus vulgaris (assay: Antimicrobial activity against Proteus vulgaris at 75 ug/ml after 24 hrs by agar diffusion method). Conditions: read-out: IZ.
Assay type: functional
Outline: as §2
Work on `Cc1ccc([C@@H]2CN(C)[C@@]3(C(=O)c4cccc5cccc3c45)[C@]23CCc2c([nH]c4ccccc24)C3=O)cc1` yielded a zone of inhibition at 75 µg/mL of 16 mm.
For `CN1C[C@@H](c2ccc(Cl)cc2)[C@@]2(CCc3c([nH]c4ccccc34)C2=O)[C@]12C(=O)Nc1ccccc12`, the zone of inhibition at 75 µg/mL was 24 mm.
`CN1C[C@@H](c2ccc([N+](=O)[O-])cc2)[C@@]2(CCc3c([nH]c4ccccc34)C2=O)[C@]12C(=O)c1cccc3cccc2c13` was tested, and the zone of inhibition at 75 µg/mL was 27 mm.

These compounds were tested on Staphylococcus aureus (assay: Antimicrobial activity against Staphylococcus aureus at 25 ug/ml after 24 hrs by agar diffusion method). Conditions: read-out: IZ.
Assay type: functional
Outline: as §2
`Cc1ccc([C@@H]2CN(C)[C@@]3(C(=O)c4cccc5cccc3c45)[C@]23CCc2c([nH]c4ccccc24)C3=O)cc1` showed a zone of inhibition at 25 µg/mL of 14 mm.
`CN1C[C@@H](c2ccc(Cl)cc2)[C@@]2(CCc3c([nH]c4ccccc34)C2=O)[C@]12C(=O)Nc1ccccc12` gave a zone of inhibition at 25 µg/mL of 9 mm.
Work on `CN1C[C@@H](c2ccc([N+](=O)[O-])cc2)[C@@]2(CCc3c([nH]c4ccccc34)C2=O)[C@]12C(=O)c1cccc3cccc2c13` yielded a zone of inhibition at 25 µg/mL of 9 mm.

These compounds were tested on Staphylococcus aureus (assay: Antimicrobial activity against Staphylococcus aureus at 50 ug/ml after 24 hrs by agar diffusion method). Conditions: read-out: IZ.
Assay type: functional
Outline: as §2
In the case of `Cc1ccc([C@@H]2CN(C)[C@@]3(C(=O)c4cccc5cccc3c45)[C@]23CCc2c([nH]c4ccccc24)C3=O)cc1`, the zone of inhibition at 50 µg/mL is reported as 18 mm.
In the case of `CN1C[C@@H](c2ccc(Cl)cc2)[C@@]2(CCc3c([nH]c4ccccc34)C2=O)[C@]12C(=O)Nc1ccccc12`, the zone of inhibition at 50 µg/mL is reported as 14 mm.
`CN1C[C@@H](c2ccc([N+](=O)[O-])cc2)[C@@]2(CCc3c([nH]c4ccccc34)C2=O)[C@]12C(=O)c1cccc3cccc2c13` gave a zone of inhibition at 50 µg/mL of 16 mm.

The compounds below were run on Proteus mirabilis (assay: Antimicrobial activity against Proteus mirabilis at 50 ug/ml after 24 hrs by agar diffusion method). Conditions: read-out: IZ.
Assay type: functional
Outline: as §2
`Cc1ccc([C@@H]2CN(C)[C@@]3(C(=O)c4cccc5cccc3c45)[C@]23CCc2c([nH]c4ccccc24)C3=O)cc1` showed a zone of inhibition at 50 µg/mL of 14 mm.
`CN1C[C@@H](c2ccc(Cl)cc2)[C@@]2(CCc3c([nH]c4ccccc34)C2=O)[C@]12C(=O)Nc1ccccc12` gave a zone of inhibition at 50 µg/mL of 15 mm.
Work on `CN1C[C@@H](c2ccc([N+](=O)[O-])cc2)[C@@]2(CCc3c([nH]c4ccccc34)C2=O)[C@]12C(=O)c1cccc3cccc2c13` yielded a zone of inhibition at 50 µg/mL of 13 mm.

What follows are compounds tested on Proteus vulgaris (assay: Antimicrobial activity against Proteus vulgaris at 25 ug/ml after 24 hrs by agar diffusion method). Conditions: read-out: IZ.
Assay type: functional
Outline: as §2
`Cc1ccc([C@@H]2CN(C)[C@@]3(C(=O)c4cccc5cccc3c45)[C@]23CCc2c([nH]c4ccccc24)C3=O)cc1` was tested, and the zone of inhibition at 25 µg/mL was 11 mm.
For `CN1C[C@@H](c2ccc(Cl)cc2)[C@@]2(CCc3c([nH]c4ccccc34)C2=O)[C@]12C(=O)Nc1ccccc12`, the zone of inhibition at 25 µg/mL was 9 mm.
For `CN1C[C@@H](c2ccc([N+](=O)[O-])cc2)[C@@]2(CCc3c([nH]c4ccccc34)C2=O)[C@]12C(=O)c1cccc3cccc2c13`, the zone of inhibition at 25 µg/mL was 13 mm.

What follows are compounds tested on Proteus mirabilis (assay: Antimicrobial activity against Proteus mirabilis at 75 ug/ml after 24 hrs by agar diffusion method). Conditions: read-out: IZ.
Assay type: functional
Outline: as §2
Compound `Cc1ccc([C@@H]2CN(C)[C@@]3(C(=O)c4cccc5cccc3c45)[C@]23CCc2c([nH]c4ccccc24)C3=O)cc1` has a zone of inhibition at 75 µg/mL of 18 mm.
For `CN1C[C@@H](c2ccc(Cl)cc2)[C@@]2(CCc3c([nH]c4ccccc34)C2=O)[C@]12C(=O)Nc1ccccc12`, the zone of inhibition at 75 µg/mL was 18 mm.
Work on `CN1C[C@@H](c2ccc([N+](=O)[O-])cc2)[C@@]2(CCc3c([nH]c4ccccc34)C2=O)[C@]12C(=O)c1cccc3cccc2c13` yielded a zone of inhibition at 75 µg/mL of 17 mm.
